Data: ChEMBL document CHEMBL1275473, “Activities of ceftobiprole, linezolid, vancomycin, and daptomycin against community-associated and hospital-associated methicillin-resistant Staphylococcus aureus” (2008)
Values after ≈ are worked out from the molar mass of the structure shown.

What was measured:
Type in all cases: functional
Staphylococcus aureus [1] = assay: Antimicrobial activity against hospital-acquired methicillin-resistant Staphylococcus aureus by broth microdilution method
Method in brief: (§1)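 Broth microdilution in duplicate per CLSI guidelines on clinical CA-/HA-MRSA isolates (100 each, Detroit Medical Center). Mueller-Hinton broth with 25 mg/liter calcium and 12.5 mg/liter magnesium; for daptomycin, 50 mg/liter calcium and 12.5 mg/liter magnesium.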

Staphylococcus aureus [2] = assay: Antimicrobial activity against community-acquired methicillin-resistant Staphylococcus aureus by broth microdilution method in presence of 50% human serum
Method in brief: (§2)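 Broth microdilution per CLSI, in duplicate, with 50% human serum added. Mueller-Hinton broth with 50 mg/liter calcium and 12.5 mg/liter magnesium. Run on 20 randomly chosen isolates, 10 CA-MRSA and 10 HA-MRSA.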

Staphylococcus aureus [3] = assay: Bactericidal activity against hospital-acquired methicillin-resistant Staphylococcus aureus selected at 4 times MIC after 24 hrs by time kill analysis in presence of 50% human serum
Method in brief: (§3)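 Time-kill in triplicate on four randomly selected isolates per group. Start inoculum ~10^6 CFU/ml, drug at 4× MIC; serum arm has 50% human serum. Sampled over 0–24 h, diluted in cold 0.9% NaCl, spiral-plated; detection limit 2 log10 CFU/ml. Bactericidal means ≥3-log10 reduction. T99.9 by linear regression or visual inspection.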

Staphylococcus aureus [4] = assay: Bactericidal activity against hospital-acquired methicillin-resistant Staphylococcus aureus by broth microdilution method in presence of 50% human serum
Method in brief: (§4)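 MBC with 50% human serum on 10 CA-MRSA and 10 HA-MRSA isolates. Mueller-Hinton broth with 50 mg/liter calcium and 12.5 mg/liter magnesium. Aliquots from clear wells were plated onto tryptic soy agar.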

Staphylococcus aureus [5] = assay: Antimicrobial activity against community-acquired methicillin-resistant Staphylococcus aureus by broth microdilution method; method in brief: as §1
Staphylococcus aureus [6] = assay: Antimicrobial activity against hospital-acquired methicillin-resistant Staphylococcus aureus by broth microdilution method in presence of 50% human serum; method in brief: as §2
Staphylococcus aureus [7] = assay: Bactericidal activity against community-acquired methicillin-resistant Staphylococcus aureus selected at 4 times MIC after 24 hrs by time kill analysis; method in brief: as §3
Staphylococcus aureus [8] = assay: Bactericidal activity against hospital-acquired methicillin-resistant Staphylococcus aureus by broth microdilution method; conditions: for MBC: Staphylococcus aureus
Method in brief: (§5)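 MBC read after CLSI broth microdilution in duplicate. Mueller-Hinton broth with 25 mg/liter calcium and 12.5 mg/liter magnesium; for daptomycin, 50 mg/liter calcium. 5-μl aliquots from clear wells were plated onto tryptic soy agar.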

Staphylococcus aureus [9] = assay: Bactericidal activity against community-acquired methicillin-resistant Staphylococcus aureus selected at 4 times MIC after 24 hrs by time kill analysis in presence of 50% human serum; method in brief: as §3
Staphylococcus aureus [10] = assay: Bactericidal activity against community-acquired methicillin-resistant Staphylococcus aureus by broth microdilution method; conditions: for MBC: Staphylococcus aureus; method in brief: as §5
Staphylococcus aureus [11] = assay: Bactericidal activity against community-acquired methicillin-resistant Staphylococcus aureus by broth microdilution method in presence of 50% human serum; method in brief: as §4
Staphylococcus aureus [12] = assay: Bactericidal activity against hospital-acquired methicillin-resistant Staphylococcus aureus selected at 4 times MIC after 24 hrs by time kill analysis; method in brief: as §3
Staphylococcus aureus [13] = assay: Bactericidal activity against hospital-acquired methicillin-resistant Staphylococcus aureus selected at 0.5 times MIC after 24 hrs by time kill analysis
Method in brief: (§6)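 Time-kill at 0.5× or 1× MIC, alone and combined with tobramycin. Start inoculum ~10^6 CFU/ml, triplicate, sampled over 0–24 h and spiral-plated; detection limit 2 log10 CFU/ml. Bactericidal means ≥3-log10 CFU/ml reduction. Synergy means ≥2-log10 more killing at 24 h than the best single drug.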

Staphylococcus aureus [14] = assay: Bactericidal activity against hospital-acquired methicillin-resistant Staphylococcus aureus selected at MIC after 24 hrs by time kill analysis; method in brief: as §6
Staphylococcus aureus [15] = assay: Bactericidal activity against community-acquired methicillin-resistant Staphylococcus aureus selected at MIC after 24 hrs by time kill analysis; method in brief: as §6
Staphylococcus aureus [16] = assay: Bactericidal activity against community-acquired methicillin-resistant Staphylococcus aureus selected at 0.5 times MIC after 24 hrs by time kill analysis; method in brief: as §6

SMILES	MIC50 (Staphylococcus aureus [1]) [µg/mL]	MIC90 (Staphylococcus aureus [1]) [µg/mL]	MIC50 (Staphylococcus aureus [5]) [µg/mL]	MIC90 (Staphylococcus aureus [5]) [µg/mL]	T99.9% (Staphylococcus aureus [7]) [h]	MBC50 (Staphylococcus aureus [8]) [µg/mL]	MBC90 (Staphylococcus aureus [8]) [µg/mL]	MBC (Staphylococcus aureus [8]) [µg/mL]	MBC50 (Staphylococcus aureus [10]) [µg/mL]	MBC90 (Staphylococcus aureus [10]) [µg/mL]	MBC (Staphylococcus aureus [10]) [µg/mL]	T99.9% (Staphylococcus aureus [12]) [h]	also measured
CCCCCCCCCC(=O)N[C@@H](Cc1c[nH]c2ccccc12)C(=O)N[C@H](CC(N)=O)C(=O)N[C@@H](CC(=O)O)C(=O)N[C@@H]1C(=O)NCC(=O)N[C@@H](CCCN)C(=O)N[C@@H](CC(=O)O)C(=O)N[C@H](C)C(=O)N[C@@H](CC(=O)O)C(=O)NCC(=O)N[C@H](CO)C(=O)N[C@@H]([C@H](C)CC(=O)O)C(=O)N[C@@H](CC(=O)c2ccccc2N)C(=O)O[C@@H]1C	0.25 (≈ 0.154 µM)	0.5 (≈ 0.309 µM)	0.25 (≈ 0.154 µM)	0.5 (≈ 0.309 µM)	1.6	0.25 (≈ 0.154 µM)	1 (≈ 0.617 µM)	0.125 (≈ 0.0771 µM)	0.25 (≈ 0.154 µM)	0.5 (≈ 0.309 µM)	0.125 (≈ 0.0771 µM)	1.6	MIC50 (Staphylococcus aureus [2]): 1 µg/mL; MIC90 (Staphylococcus aureus [2]): 1 µg/mL; T99.9% (Staphylococcus aureus [3]): 2.1 h; MBC50 (Staphylococcus aureus [4]): 1 µg/mL; MBC90 (Staphylococcus aureus [4]): 1 µg/mL; MBC (Staphylococcus aureus [4]; Staphylococcus aureus): 0.5 µg/mL; MIC50 (Staphylococcus aureus [6]): 0.5 µg/mL; MIC90 (Staphylococcus aureus [6]): 1 µg/mL; T99.9% (Staphylococcus aureus [9]): 2.2 h; MBC50 (Staphylococcus aureus [11]): 1 µg/mL; MBC90 (Staphylococcus aureus [11]): 1 µg/mL; MBC (Staphylococcus aureus [11]; Staphylococcus aureus): 0.5 µg/mL
Nc1nc(/C(=N/O)C(=O)N[C@@H]2C(=O)N3C(C(=O)O)=C(/C=C4\CCN([C@@H]5CCNC5)C4=O)CS[C@H]23)ns1 [CEFTOBIPROLE]	1 (≈ 1.87 µM)	2 (≈ 3.74 µM)	1 (≈ 1.87 µM)	2 (≈ 3.74 µM)	8	2 (≈ 3.74 µM)	4 (≈ 7.48 µM)	0.5 (≈ 0.935 µM)	2 (≈ 3.74 µM)	4 (≈ 7.48 µM)	0.5 (≈ 0.935 µM)	11.8	T99.9% (Staphylococcus aureus [13]): 14.2 h; T99.9% (Staphylococcus aureus [14]): 8.6 h; T99.9% (Staphylococcus aureus [15]): 8.6 h; T99.9% (Staphylococcus aureus [16]): 14.2 h
CN[C@H](CC(C)C)C(=O)N[C@H]1C(=O)N[C@@H](CC(N)=O)C(=O)N[C@H]2C(=O)N[C@H]3C(=O)N[C@H](C(=O)N[C@H](C(=O)O)c4cc(O)cc(O)c4-c4cc3ccc4O)[C@H](O)c3ccc(c(Cl)c3)Oc3cc2cc(c3O[C@@H]2O[C@H](CO)[C@@H](O)[C@H](O)[C@H]2O[C@H]2C[C@](C)(N)[C@H](O)[C@H](C)O2)Oc2ccc(cc2Cl)[C@H]1O [VANCOMYCIN]	1 (≈ 0.69 µM)	2 (≈ 1.38 µM)	1 (≈ 0.69 µM)	1 (≈ 0.69 µM)	8.6	1 (≈ 0.69 µM)	2 (≈ 1.38 µM)	0.5 (≈ 0.345 µM)	1 (≈ 0.69 µM)	2 (≈ 1.38 µM)	0.5 (≈ 0.345 µM)	8.6	–
CC(=O)NC[C@H]1CN(c2ccc(N3CCOCC3)c(F)c2)C(=O)O1 [LINEZOLID]	2 (≈ 5.93 µM)	4 (≈ 11.9 µM)	2 (≈ 5.93 µM)	4 (≈ 11.9 µM)	–	16 (≈ 47.4 µM)	64 (≈ 190 µM)	1 (≈ 2.96 µM)	8 (≈ 23.7 µM)	32 (≈ 94.9 µM)	2 (≈ 5.93 µM)	–	–
